The source made the active and inactive calls.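 How the source made its calls, unless noted: active means viability loss from added drug above about 55%, and viability with drug at most 40%, in both replicates (limit read from the data, passing the limit was not always enough); inconclusive means both conditions met in only one replicate; inactive means neither replicate meets both conditions.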

Experiment [1] in a line: SK-BR-3 cell growth inhibitors, pilot screen, 24 h, human (AID 572;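 active means viability at or below 10% of carrier control in both of two separate runs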;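 further: compound exposure lasted between 18 and 24 h rather than exactly 24 h; 100% = carrier-treated control wells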). Particulars: SK-BR-3 viability, CellTiter-Glo luminescence, at 10 µM, stronger effect = lower value.
The nature of experiment [2]: HUVEC growth inhibition – cell-based, human, primary screen (AID 575;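 active means viability at or below 30% in both replicate assays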;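 further: 100% = median of untreated cell wells with 0.1% DMSO on each plate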). The conditions noted are these: HUVEC proliferation, CellTiter-Glo luminescence, 72 h; at 10 µM; stronger effect = lower value. The procedure, abridged: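 Assay system: Primary human umbilical vein endothelial cells | Quantity: 1250 cells per well | Medium: Supplemented EBM, 2% fetal bovine serum | Detection: CellTiter-Glo luminescence measuring cellular ATP | Read-out: % viability vs DMSO wells | Plate: Collagen-coated 384-well format | Times: 72 h exposure, 37 °C, 5% CO2, 30 min RT equilibration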
On the technique in general: In ATP-based viability assays light output follows the ATP content of the culture.

Experiment [3] in a line: growth inhibitors of H69AR lung tumor, primary screen, human, duplicate replicates (AID 580;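 active means viability at or under a set limit in both replicates, limit being median viability minus 3 SD, cut at about 48% in these data, passing the limit was not always enough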;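 further: 100% = mean luminescence of untreated wells and 0% = no signal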). Particulars: H69AR lung tumor cells viability, ATP luminescence, 72 h; at 10 µM; stronger effect = lower value.
A short description of experiment [4]: reversal of MRP1-mediated doxorubicin resistance, pilot screen, H69AR cells, doxorubicin co-treatment (AID 601). The conditions noted are these: CellTiter-Glo, 72 h, at 10 µM; for differential viability (reversal): stronger effect = higher value.
Experiment [5] can be described thus: 384-well plate pilot, post-Golgi transport modulator project, inhibition of yeast transport mutant growth (AID 636; in the data active means inhibition above about 31%). Particulars: absorbance 615 nm, about 18 h, stronger effect = higher value.
A short description of experiment [6]: growth suppression of yeast trafficking mutant, preliminary HTS, modulators of trafficking downstream of Golgi apparatus project, 1536-format plate, OD 615 nm (AID 637; in the data active means inhibition above about 30%). Particulars: yeast transport mutant growth, absorbance 615 nm, 18 h; stronger effect = higher value.
Where [7] appears, read: H69AR cells + 2 uM doxorubicin, measured here: viability with 2 uM doxorubicin, stronger effect = lower value.
Where [8] appears, read: H69AR cells, compound alone cytotoxicity.

As usually defined, the viability is a read-out of living cells in per cent, often relative to untreated cells. The term inhibition denotes the change of the read-out against control, counted positive when it falls. Turning to `CCOc1ccc(N2CC(C(=O)NCCc3ccc(OC)c(OC)c3)CC2=O)cc1` (stereo unspecified), the viability in experiment [1] was 108% (inactive); in experiment [2] it was 97.6% (inactive); in experiment [3], 94.5% (inactive); in experiment [4] (setting [7]), 91.4%; in experiment [4] (setting [8]) it was 94.5%. Moreover, the differential viability (reversal) in experiment [4] (H69AR cells + 2 uM doxorubicin) is 3.03% (inactive). Also, the figures for the inhibition in experiment [5] and in experiment [6] were -11% (inactive) and 2.26% (inactive), respectively.

In the case of `COc1ccc(-c2[nH]nc3c2C(c2ccncc2)C(C#N)=C(N)O3)cc1` (stereo unspecified), the viability in experiment [1] was 71% (inactive); in experiment [2] it was 122% (inactive); in experiment [3], 92.2% (inactive); in experiment [4] (setting [7]) it was 90%; in experiment [4] (setting [8]), 92.2%. Moreover, the differential viability (reversal) in experiment [4] (H69AR cells + 2 uM doxorubicin) was 2.15% (inactive). Moreover, the inhibition is -5.81% (inactive) in experiment [5] and -0.18% (inactive) in experiment [6].

For the compound `COc1cccc(NC(=O)N(CCCN2CCOCC2)C(C)c2cc3cccc(OC)c3o2)c1` (stereo unspecified), the viability is 65% (inactive) in experiment [1]; 99.9% (inactive) in experiment [2]; 93.2% (inactive) in experiment [3]; 96.6% in experiment [4] (setting [7]); 93.2% in experiment [4] (setting [8]). Further, the differential viability (reversal) in experiment [4] (H69AR cells + 2 uM doxorubicin) is -3.43% (inactive). For the same compound, the inhibition is -8.08% (inactive) in experiment [5] and -0.55% (inactive) in experiment [6].

Turning to `CC1(C)CC(=O)C2=C(C1)N(CC1CCCO1)C(=O)C2(O)C(F)(F)F` (stereo unspecified), the viability in experiment [1] is 98% (inactive); in experiment [2], 97.5% (inactive); in experiment [3] it was 101% (inactive); in experiment [4] (setting [7]), 97.7%; in experiment [4] (setting [8]), 101%. Besides, the differential viability (reversal) in experiment [4] (H69AR cells + 2 uM doxorubicin) was 3.08% (inactive). Further, the inhibition is -5.95% (inactive) in experiment [5] and -6.36% (inactive) in experiment [6].

Consider `CCCCOC(=O)Nc1nccs1`, for which the viability was 101% (inactive) in experiment [1]; 107% (inactive) in experiment [2]; 103% (inactive) in experiment [3]; 101% in experiment [4] (setting [7]); 103% in experiment [4] (setting [8]). For the same compound, in experiment [4] (H69AR cells + 2 uM doxorubicin), the differential viability (reversal) was 1.28% (inactive). For the same compound, the inhibition in experiment [5] is -5.33% (inactive); in experiment [6] it was -3.27% (inactive).

As to `CCOC(=O)c1ccc(NC(=O)CSC2=NC(=O)C(CC)C(=O)N2)cc1` (stereo unspecified), the viability in experiment [1] was 94% (inactive); in experiment [2], 65.8% (inactive); in experiment [3], 105% (inactive); in experiment [4] (setting [7]) it was 83.3%; in experiment [4] (setting [8]), 105%. In experiment [4] (H69AR cells + 2 uM doxorubicin), the differential viability (reversal) was 22.1% (inactive). The inhibition is 0.78% (inactive) in experiment [5] and -2.3% (inactive) in experiment [6].

Turning to `CCN(CC)c1ccc(C(=O)n2cnc3ccccc32)cc1`, the viability was 111% (inactive) in experiment [1]; 61.5% (inactive) in experiment [2]; 15.1% (active) in experiment [3]; 68.8% in experiment [4] (setting [7]); 15.1% in experiment [4] (setting [8]). In addition, the differential viability (reversal) in experiment [4] (H69AR cells + 2 uM doxorubicin) is -53.7% (inactive). Further, the inhibition was -3.33% (inactive) in experiment [5] and -2% (inactive) in experiment [6].

`CC(=O)Nc1ccc(S(=O)(=O)NCc2csc(-c3cccnc3)n2)cc1`: the viability was 97% (inactive) in experiment [1]; 101% (inactive) in experiment [2]; 97.6% (inactive) in experiment [3]; 102% in experiment [4] (setting [7]); 97.6% in experiment [4] (setting [8]). For the same compound, the differential viability (reversal) in experiment [4] (H69AR cells + 2 uM doxorubicin) is -4.67% (inactive). In addition, the inhibition in experiment [5] is -1.69% (inactive); in experiment [6] it was 1.8% (inactive).

For `CCOC(=O)c1ccccc1NC1CC(=O)N(c2ccccc2C)C1=O` (stereo unspecified), the viability in experiment [1] was 98% (inactive); in experiment [2], 101% (inactive); in experiment [3] it was 98.4% (inactive); in experiment [4] (setting [7]), 89.6%; in experiment [4] (setting [8]), 98.4%. The differential viability (reversal) in experiment [4] (H69AR cells + 2 uM doxorubicin) was 8.82% (inactive). For the same compound, the results for the inhibition in experiment [5] and in experiment [6] were -2.13% (inactive) and -6.73% (inactive), respectively.

For `Cc1ccc2c(c1)N(CC(=O)N1CCCCC1c1cccnc1)C(=O)CO2` (stereo unspecified), the viability was 106% (inactive) in experiment [1]; 99.8% (inactive) in experiment [2]; 95% (inactive) in experiment [3]; 99% in experiment [4] (setting [7]); 95% in experiment [4] (setting [8]). Also, in experiment [4] (H69AR cells + 2 uM doxorubicin), the differential viability (reversal) was -4.01% (inactive). In addition, the inhibition is -2.84% (inactive) in experiment [5] and -5.82% (inactive) in experiment [6].

For `COCCCC/C(=N\OCCN)c1ccc(C(F)(F)F)cc1`, the viability was 84% (inactive) in experiment [1]; 55.7% (inactive) in experiment [2]; 104% (inactive) in experiment [3]; 83.9% in experiment [4] (setting [7]); 104% in experiment [4] (setting [8]). The differential viability (reversal) in experiment [4] (H69AR cells + 2 uM doxorubicin) is 20% (inactive). In addition, the inhibition was -0.91% (inactive) in experiment [5] and -6.83% (inactive) in experiment [6].

In the case of `CC(=O)c1c(O)cc(C)n(Nc2nc(C)cc(C)n2)c1=O`, the viability in experiment [1] was 91% (inactive); in experiment [2], 84.6% (inactive); in experiment [3], 71.9% (inactive); in experiment [4] (setting [7]), 100%; in experiment [4] (setting [8]) it was 71.9%. Moreover, the differential viability (reversal) in experiment [4] (H69AR cells + 2 uM doxorubicin) was -28.5% (inactive). Also, the inhibition in experiment [5] was -4.05% (inactive); in experiment [6] it was -0.73% (inactive).

As to `O=S1(=O)CCN2C(=N1)SC1=C2CCN(Cc2ccccc2)C1`, the viability was 106% (inactive) in experiment [1]; 96.7% (inactive) in experiment [2]; 89% (inactive) in experiment [3]; 90.2% in experiment [4] (setting [7]); 89% in experiment [4] (setting [8]). Also, the differential viability (reversal) in experiment [4] (H69AR cells + 2 uM doxorubicin) is -1.18% (inactive). Moreover, the inhibition in experiment [5] is -9.04% (inactive); in experiment [6], 3.09% (inactive).

Regarding `O=C(NCCCN1CCCC1=O)c1ccc2c(=O)n(Cc3ccco3)c(=S)[nH]c2c1`, the viability in experiment [1] was 97% (inactive); in experiment [2] it was 105% (inactive); in experiment [3], 99.6% (inactive); in experiment [4] (setting [7]), 91.7%; in experiment [4] (setting [8]), 99.6%. In experiment [4] (H69AR cells + 2 uM doxorubicin), the differential viability (reversal) is 7.89% (inactive). For the same compound, the results for the inhibition in experiment [5] and in experiment [6] were 1.95% (inactive) and 10.5% (inactive), respectively.

As to `CCCCN(Cc1cc2cc(OC)ccc2[nH]c1=O)C(=O)c1ccccn1`, the viability in experiment [1] was 102% (inactive); in experiment [2] it was 98% (inactive); in experiment [3] it was 102% (inactive); in experiment [4] (setting [7]) it was 95%; in experiment [4] (setting [8]) it was 102%. Further, the differential viability (reversal) in experiment [4] (H69AR cells + 2 uM doxorubicin) was 6.81% (inactive). The inhibition in experiment [5] is -5.14% (inactive); in experiment [6], -3.82% (inactive).

Turning to `Cc1cc(Br)c(S(=O)(=O)n2nnc3ccccc32)cc1C`, the viability in experiment [1] is 107% (inactive); in experiment [2] it was 101% (inactive); in experiment [3], 81.8% (inactive); in experiment [4] (setting [7]), 85.8%; in experiment [4] (setting [8]), 81.8%. For the same compound, in experiment [4] (H69AR cells + 2 uM doxorubicin), the differential viability (reversal) was -4.02% (inactive). The values for the inhibition in experiment [5] and in experiment [6] were -8.22% (inactive) and 5.09% (inactive), respectively.

Turning to `O=C(Cn1c(=O)n(CC2CCCO2)c(=O)c2ccccc21)c1ccccc1` (stereo unspecified), the viability is 121% (inactive) in experiment [1]; 79.1% (inactive) in experiment [2]; 81.5% (inactive) in experiment [3]; 89% in experiment [4] (setting [7]); 81.5% in experiment [4] (setting [8]). Further, the differential viability (reversal) in experiment [4] (H69AR cells + 2 uM doxorubicin) is -7.53% (inactive). Moreover, the inhibition was -1.17% (inactive) in experiment [5] and 6.39% (inactive) in experiment [6].

These data come from PubChem BioAssay.
